The values that follow come from ChEMBL document CHEMBL1933020, “A novel series of glucagon receptor antagonists with reduced molecular weight and lipophilicity” (Bioorg Med Chem Lett, 2012).

In brackets after ≈: the same amount, converted by molar mass. A value given as a limit tells only on which side of the number the result lay.

The nature of series [1]: Lipophilicity, log D of the compound in octanol-phosphate buffer at pH 7.4. Format: physicochemical. The following applies: octanol/phosphate buffer, read-out: logD. Put shortly:
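Shake-flask partition between octanol and buffer at pH 7.4.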

Series [2] has as its target Glucagon receptor (Rattus norvegicus) (UniProt P30082). In words: Antagonist activity at rat GCGR assessed as inhibition of glucagon-induced cAMP production. (In general: Changes in cAMP serve as a functional read-out for many G protein-coupled receptors.)
Series [3] can be described thus: Kinetic solubility of the compound at pH 6.5. Format: physicochemical. The following applies: buffer, read-out: Kinetic_solubility.
Series [4] addresses Glucagon-like peptide 1 receptor (Homo sapiens, UniProt P43220). In words: Displacement of [125I]GLP-1 from human GLP1R. Put shortly:
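Displacement of [125I]GLP-1 from membranes expressing the human GLP-1 receptor.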

The subject of series [5] is Rattus norvegicus. The series can be described thus: Antidiabetic activity in Wistar-Han rat assessed as reduction in glucagon-induced blood glucose excursion at 1 mg/kg, iv after 11 mins. Format: functional. On the set-up: scale not given: the % may be the effect or the level left. The essentials: (§1)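 Wistar-Han rats received compound or vehicle i.v. at t = 0 (1, 10 or 30 mg/kg), then a 3 µg/kg i.v. glucagon bolus at 15 min. Blood glucose was sampled at 0, 10, 26, 32, 50 and 80 min, and compound plasma levels were measured. n = 6 rats per dose group.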

In series [6] the test system is Rattus norvegicus. In words: Antidiabetic activity in Wistar-Han rat assessed as reduction in glucagon-induced blood glucose excursion at 10 mg/kg, iv after 11 mins. On the set-up: scale not given: the % may be the effect or the level left. Format: functional. Put shortly:
as §1

The test system of series [7] is Rattus norvegicus. The series can be described thus: Half life in Wistar-Han rat at 1 mg/kg, iv and 5 mg/kg, po. Format: ADME, organism-based. The following applies: in vivo. Put shortly: (§2)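 Wistar-Han rats were dosed at 1 mg/kg i.v. and 5 mg/kg p.o.; pharmacokinetic parameters were derived from the plasma profiles.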
In series [8] the target is T1, Gastric inhibitory polypeptide receptor (Homo sapiens, UniProt P48546).
T1 sequence (P48546 whole entry): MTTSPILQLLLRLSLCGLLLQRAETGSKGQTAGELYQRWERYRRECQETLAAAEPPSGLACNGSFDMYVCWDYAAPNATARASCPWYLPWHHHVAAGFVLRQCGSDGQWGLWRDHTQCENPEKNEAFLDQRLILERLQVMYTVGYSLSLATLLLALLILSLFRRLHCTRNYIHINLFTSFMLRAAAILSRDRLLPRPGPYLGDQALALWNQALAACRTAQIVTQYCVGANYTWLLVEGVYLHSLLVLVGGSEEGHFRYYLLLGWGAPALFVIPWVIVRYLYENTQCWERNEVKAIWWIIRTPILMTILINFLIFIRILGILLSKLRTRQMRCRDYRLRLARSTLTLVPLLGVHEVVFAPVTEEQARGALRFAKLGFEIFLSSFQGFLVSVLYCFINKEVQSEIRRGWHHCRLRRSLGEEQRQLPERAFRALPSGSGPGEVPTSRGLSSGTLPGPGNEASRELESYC
In words: Displacement of [125I]GIP from human GIPR.

A short description of series [9]: Plasma concentration in Wistar-Han rat at 10 mg/kg, iv after 11 mins. Format: ADME, organism-based. On the set-up: dose 10 mg/kg, route intravenous. Put shortly:
as §1

A short description of series [10]: Permeability across low transporter-containing MDCK2 cells. Format: ADME, cell-based, Canis lupus familiaris, MDCK-II. The conditions noted are these: dog, MDCK; read-out: permeability.
Series [11] concerns the target T2, Glucagon receptor (Homo sapiens, UniProt P47871). The series can be described thus: Displacement of [125I]Glucagon-Cex from human GCGR. Put shortly: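 Displacement of [125I]glucagon-Cex from membranes containing the human glucagon receptor, run with 0.2% BSA. Values are geometric means of n ≥ 2 determinations.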
Series [12] can be described thus: Apparent intrinsic clearance in rat liver microsomes. The following applies: read-out: CLH. Format: ADME, Microsome.
The subject of series [13] is Rattus norvegicus. The series can be described thus: Volume of distribution at steady state in Wistar-Han rat at 1 mg/kg, iv and 5 mg/kg, po. Format: ADME, organism-based. The conditions noted are these: in vivo. The essentials: as §2
The nature of series [14]: Cytotoxicity against human THLE cells after 72 hrs. Format: cell-based. The following applies: thle. Put shortly: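 Transformed human liver epithelial (THLE) cells were exposed to compound for 72 h. Cytotoxicity was read as cellular ATP depletion and reported as the concentration predicted to kill 50% of cells.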
In series [15] the test system is Rattus norvegicus. The series can be described thus: Oral bioavailability in Wistar-Han rat at 5 mg/kg. Format: ADME, organism-based. The conditions noted are these: in vivo. The essentials: as §2
Series [16] is described as follows: Plasma concentration in Wistar-Han rat at 1 mg/kg, iv after 11 mins. On the set-up: dose 1 mg/kg, route intravenous. Format: ADME, organism-based. The essentials:
as §1

A short description of series [17]: Plasma concentration in Wistar-Han rat at 30 mg/kg, iv after 11 mins. Format: ADME, organism-based. On the set-up: dose 30 mg/kg, route intravenous. Put shortly: as §1
The test system of series [18] is Rattus norvegicus. The series can be described thus: Antidiabetic activity in Wistar-Han rat assessed as reduction in glucagon-induced blood glucose excursion at 30 mg/kg, iv after 11 mins. Format: functional. Also noted: scale not given: the % may be the effect or the level left. Put shortly: as §1
Series [19] concerns the target T2, Glucagon receptor. The series can be described thus: Antagonist activity at human GCGR assessed as inhibition of glucagon-induced cAMP accumulation in cell-based assay. Format: functional. The essentials: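 Cell line expressing the human glucagon receptor. Antagonism was measured as inhibition of glucagon-induced cAMP production. […] Values are geometric means of n ≥ 2 determinations.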

The species named for series [20] is Rattus norvegicus. The series can be described thus: Antidiabetic activity in Wistar-Han rat assessed as reduction in glucagon-induced blood glucose excursion.

T2 sequence (P47871 whole entry): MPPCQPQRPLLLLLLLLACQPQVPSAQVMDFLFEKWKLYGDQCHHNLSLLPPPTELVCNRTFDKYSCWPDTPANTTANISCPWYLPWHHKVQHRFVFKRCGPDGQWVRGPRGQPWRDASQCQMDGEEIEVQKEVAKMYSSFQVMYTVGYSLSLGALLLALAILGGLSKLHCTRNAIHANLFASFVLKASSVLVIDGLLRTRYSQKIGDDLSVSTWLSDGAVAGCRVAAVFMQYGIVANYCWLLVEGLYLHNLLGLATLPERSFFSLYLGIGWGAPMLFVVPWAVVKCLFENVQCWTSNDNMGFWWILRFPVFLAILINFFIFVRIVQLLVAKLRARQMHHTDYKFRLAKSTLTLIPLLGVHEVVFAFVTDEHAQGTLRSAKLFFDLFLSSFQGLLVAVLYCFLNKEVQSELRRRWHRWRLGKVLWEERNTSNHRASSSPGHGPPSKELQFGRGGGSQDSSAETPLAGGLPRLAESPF
Chain of Glucagon-like peptide 1 receptor (P43220 whole entry): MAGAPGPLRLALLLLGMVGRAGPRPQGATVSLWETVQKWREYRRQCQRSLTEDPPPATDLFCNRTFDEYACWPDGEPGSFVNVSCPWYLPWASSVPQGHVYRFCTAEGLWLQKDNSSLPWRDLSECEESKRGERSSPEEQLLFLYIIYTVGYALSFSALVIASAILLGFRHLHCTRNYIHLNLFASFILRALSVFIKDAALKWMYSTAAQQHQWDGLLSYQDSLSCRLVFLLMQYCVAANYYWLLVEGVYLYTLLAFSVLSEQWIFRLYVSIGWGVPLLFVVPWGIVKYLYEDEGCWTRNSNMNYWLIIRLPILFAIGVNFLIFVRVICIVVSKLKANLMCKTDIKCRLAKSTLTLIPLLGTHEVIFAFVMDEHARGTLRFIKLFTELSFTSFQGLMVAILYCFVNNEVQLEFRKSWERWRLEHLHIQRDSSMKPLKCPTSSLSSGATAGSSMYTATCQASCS

As usually defined, the logD is the decadic logarithm of the distribution of all forms, ionised or not, between an organic phase and buffer at a given pH. As a reminder, the Kb is the affinity of an antagonist, worked out from how it opposes an agonist. What is called Ki is a dissociation constant, usually derived from enzyme kinetics or from competition with a known ligand. Usually IC50 stands for the midpoint of a concentration-inhibition curve. Take `O=C(O)CCNC(=O)c1ccc(C(Nc2cnn(-c3ccc(C(F)(F)F)cc3)c2)C2CCCC2)cc1` (single isomer, unassigned; (+)) [listing 1 of 2 here]: the logD in series [1] is 2.27. Besides, the Kb in series [2] amounted to 2340 nM. The solubility kinetic in series [3] amounted to 320 µM (≈ 160 µg/mL). The Ki in series [4] turned out to be 3340 nM; in [8], 152 nM; at Glucagon receptor [11], 9 nM. Further, the Activity in the series with Rattus norvegicus [5] was found to be 12%; with Rattus norvegicus [6] it was 20%; in the series on Rattus norvegicus [18], 24%. This compound returned a t1/2 with Rattus norvegicus [7] of 24 min. Also, the concentration at 11 min in series [9] was 2280 ng/mL; in [16] it was 300 ng/mL; in [17], 21000 ng/mL. Also, in [10], the Papp is 6.34 ×10⁻⁶ cm/s. Moreover, in series [12], the CLint scaled was less than 25 mL/min/kg. Besides, in the series with Rattus norvegicus [13], the Vdss was determined as 1.27 L/kg. This compound yielded a 50% inhibitory concentration (IC50) in series [14] of 235000 nM. This compound also showed a F in the series with Rattus norvegicus [15] of 2%.

As to `O=C(O)CCNC(=O)c1ccc(C(Nc2cnn(-c3ccc(C(F)(F)F)cc3)c2)C2CCCC2)cc1` (single isomer, unassigned; (+)) [listing 2 of 2 here], at Glucagon receptor [19], the Kb was determined as 120 nM. Moreover, in the series filed under Rattus norvegicus [20], the Activity result is “Dose-dependent effect”.
